Experimental data: PMC6689761 (International Journal of Nanomedicine, 2019)
pEC50: −log10 of the molar value. Read-outs that look alike come from different tables or passages of the source.

How the values were obtained:
[1] = Aqueous solubility; format: physicochemical; conditions: water, 24 hrs, room temperature
How it was run: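 Excess drug mixed in water 24 hrs at room temperature, spun 20,000× g for 10 mins. Supernatant quantified by reversed-phase UPLC on C18 at 1.0 mL/min. Parent run in 95% 20 mM ammonium acetate/5% ACN, pH 3.9, detected at 272 nm. Prodrug run in 90% methanol/10% water, detected at 280 nm. Peak areas compared with 0.05–50 µg/mL standards in methanol.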

[2] = system: HIV-1ADA; assay: EC50 by HIV-1 RT activity in MDMs; format: cell-based; conditions: HIV-1ADA MOI 0.1, HIV-1 RT activity
How it was run: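 Human MDMs pretreated 1 hr with 0.01–1000 nM test compound, then exposed to HIV-1ADA at MOI 0.1 for 4 hrs. RT activity measured in collected media. EC50 taken as 50% inhibitory concentration from nonlinear-regression concentration–response fits.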

[3] = system: human monocyte-derived macrophages (MDMs); assay: MTT cytotoxicity assay in MDMs; format: cell-based; conditions: up to 100 µM, 4 days of exposure
How it was run: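 Monocytes plated at 80,000 cells/well and differentiated to macrophages. Exposed to 10–400 µM test compound or nanoformulation for 4 days. Washed, then MTT (5 mg/mL) added for 45 mins at 37°C. Formazan dissolved in DMSO and absorbance read at 490 nm. Values normalised to untreated cells; at least three biological replicates.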

[4] = system: human monocyte-derived macrophages (MDMs); assay: Nanoparticle macrophage uptake and retention; format: cell-based; conditions: 100 µM
[5] = system: HIV-1ADA; assay: Antiretroviral efficacy in drug-preloaded MDMs; format: cell-based
How it was run: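 Human monocytes from HIV- and hepatitis-seronegative donors, elutriated and differentiated to MDMs. Cells exposed to 100 µM test drug or nanoformulation for 8 hrs, PBS-washed, then challenged with HIV-1ADA (MOI 0.1) for 18 hrs at times from 0 hr to 15 days after loading. Cultured 10 more days, medium changed every other day. Day-10 medium RT activity and p24 immunocytochemistry on 4% paraformaldehyde-fixed cells; uninfected and infected controls.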

[6] = PK and biodistribution in rats after IM injection; format: in vivo, Sprague-Dawley rats; conditions: rat
[7] = format: in vivo, Sprague-Dawley rats; conditions: rat, IM
How it was run: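 Male Sprague-Dawley rats dosed IM (caudal thigh) at 45, 75 or 100 mg/kg FTC-equivalents. Cells from fresh blood, spleen and lymph nodes isolated, stored in 70% methanol and counted. Triphosphate separated from mono- and diphosphates on QMA cartridges, then dephosphorylated with type XA sweet potato acid phosphatase. Isotope-labelled lamivudine internal standard added after incubation (final 0.5 ng/mL). Mean±SEM, n=3–5.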

[8] = reported value, no reference given; cited from earlier work

aqueous solubility [1]: 134 mg/mL
pEC50 [2]: 7.10
highest intracellular FTC-TP concentration ([4]; after 8 hrs): 10 pmol/10^6 cells
FTC plasma level ([6]; 45 mg/kg FTC-equivalents, day 1): 25 ng/mL
FTC level in liver ([6]; 45 mg/kg, day 7): 2.6 ng/g
FTC level in lymph nodes ([6]; 45 mg/kg, day 7): 17 ng/g
FTC level in spleen ([6]; 45 mg/kg, day 7): 0 ng/g
FTC plasma level ([6]; 45 mg/kg, day 7): 0 ng/mL
FTC plasma level ([6]; 75 mg/kg FTC-equivalents, day 1): 34 ng/mL
FTC level in liver ([6]; 75 mg/kg, day 7): 14 ng/g
FTC level in lymph nodes ([6]; 75 mg/kg, day 7): 6 ng/g
FTC level in spleen ([6]; 75 mg/kg, day 7): 1.6 ng/g
FTC plasma level ([6]; 75 mg/kg, day 7): 3 ng/mL
FTC plasma level ([6]; 100 mg/kg FTC-equivalents, day 1): 52 ng/mL
FTC level in liver ([6]; 100 mg/kg, day 7): 0.6 ng/g
FTC level in lymph nodes ([6]; 100 mg/kg, day 7): 8 ng/g
FTC level in spleen ([6]; 100 mg/kg, day 7): 6 ng/g
FTC plasma level ([6]; 100 mg/kg, day 7): 1.4 ng/mL
FTC plasma levels compared to NMFTC treatment ([6]; 2 hrs): several fold higher
FTC-TP level in PBMCs ([7]; 45 mg/kg, day 1): 100 fmol/10^6 cells
FTC-TP level in PBMCs ([7]; 45 mg/kg, day 7): 6 fmol/10^6 cells
FTC-TP level in PBMCs ([7]; 75 mg/kg, day 1): 133 fmol/10^6 cells
FTC-TP level in PBMCs ([7]; 75 mg/kg, day 7): 7 fmol/10^6 cells
FTC-TP level in PBMCs ([7]; 100 mg/kg, day 1): 163 fmol/10^6 cells
FTC-TP level in PBMCs ([7]; 100 mg/kg, day 7): 8 fmol/10^6 cells
fold higher PBMC FTC-TP levels compared to NMFTC treatment ([7]; 2 hrs): 2–3 fold
FTC-TP levels in lymph node cells ([7]; day 1, across doses): 4–7 fmol/10^6 cells
FTC-TP levels in spleen ([7]; day 1, across doses): 6–13 fmol/10^6 cells
FTC-TP levels in lymph node cells ([7]; day 7, regardless of dose): 1–2 fmol/10^6 cells
FTC-TP levels in spleen ([7]; day 7, regardless of dose): 2–3 fmol/10^6 cells
Substance: 2`-deoxy-5-fluoro-3`thiacytidine [FTC]
MDM viability (MTT) [3]: did not affect MDM viability
intracellular drug levels ([4]; uptake over 24 hrs): minimal detectable intracellular drug levels
inhibition of viral RT activity ([5]; MDMs preloaded 100 µM 8 hrs, challenge at 24 hrs): 30%
HIV-1 p24 antigen staining ([5]; by 12 hrs following treatment): HIV-1 p24+ cells were observed
HIV-1 p24 antigen staining ([5]; by day 1): no effect
HIV-1 RT activity in pre-exposed MDMs ([5]; challenge beyond day 1): did not have effect
IC90 [8]: 0.014 µg/mL
reported 50% inhibitory concentration (IC50) [8]: 0.008 µg/mL
